Bioassay records: PubChem BioAssay, Broad Institute
This is a sample that favours compounds with a hit; in the whole collection about 3.3% have one here.
PglD inh: PglD (C. jejuni) enzyme inhibition | purified PglD enzyme, DTNB colorimetric CoA detection | inhibition, % at 12.5 µM | actives 0.098% (n = 360,000) | AID 602405; in the data active = inhibition above about 16%, passing the limit was not always enough
Xi reactivation: X-chromosome reactivation activator; actives 0.055% (n = 360,000); XiGFP mouse fibroblasts, % GFP-positive cells imaging, 3 d; cells co-treated with 5-aza-dC sensitizer; scaled so ellipticine positive control = 100%; activation, % at 7.58 µM; AID 743238;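 active = mean normalized replicate activation at least 10% and every replicate at or above 10%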
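Schedule: 3 d treatment, 15 min room-temperature fixation; system: 68-5-11 XiGFP fibroblast line; buffer or medium: DMEM plus 5-aza-dC sensitizer; control set: ellipticine 6 µM positive control; compound: one concentration, pinned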
FGF22 binding: FGF22 (human) thermal shift binding; Q9HCT0; recombinant FGF22 thermal shift, SYPRO orange fluorescence; percent of sucrose octasulfate shift, DMSO zero; activity (Tm shift, normalised), % at 9.99 µM; actives 1.5% (n = 340,000); AID 651658;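 active = mean Tm shift, scaled 0 neutral to 100 positive control, at about 1.3% or above, every replicate too, limit read from the data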
Target sequence (Q9HCT0 whole entry, looked up): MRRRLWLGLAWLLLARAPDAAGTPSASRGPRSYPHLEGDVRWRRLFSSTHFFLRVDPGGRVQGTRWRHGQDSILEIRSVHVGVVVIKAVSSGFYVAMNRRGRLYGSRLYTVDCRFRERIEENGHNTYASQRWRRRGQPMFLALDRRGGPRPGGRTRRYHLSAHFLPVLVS
DENV2 CPE: protects cells from dengue virus 2 cytopathic effect; DENV2-infected cells, cytopathic effect rescue, plate reader; CPE inhibition, % at 9.99 µM; actives 1.7% (n = 350,000); in the data active = CPE inhibition above about 20%, passing the limit was not always enough; tested in BHK-21 cells
Statin myotox sup: protects C2C12 myotubes from simvastatin toxicity. actives 0.78% (n = 330,000). ATP luminescence, 48 h; scaled: DMSO 0, geranylgeraniol control 100. AID 602340. rescue of ATP level, % at 7.49 µM;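 active = mean ATP rescue above about 67%, or every replicate alone reaching that limit, limit read from the data, passing the limit was not always enough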;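 also: myotubes were challenged with 10 µM simvastatin during compound exposure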
E-sel inducer: E-selectin induction on HUVECs. P16581. HUVEC E-selectin immunofluorescence imaging; normalized: neutral wells 0, TNF-alpha wells 100. activation, % at 7.58 µM. actives 0.37% (n = 260,000). AID 686992;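 active = mean E-selectin-positive cell signal at least 10% of the positive control, reached in at least 60% of replicates, without over 20% cell loss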
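System: HUVEC / Compound: single concentration / Signal: immunofluorescence imaging / Read-out: percent E-selectin-positive cells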
Numbers stand for hits; n = inactive; u = inconclusive; x = no result shown.

SMILES	PglD inh	Xi reactivation	FGF22 binding	DENV2 CPE	Statin myotox sup	E-sel inducer
COc1ccc(NC(=O)Nc2ccc3c(c2)CC(=O)N([C@@H](C)CO)C[C@@H](C)[C@@H](CN(C)S(=O)(=O)c2ccc(F)cc2)O3)cc1	n	n	n	29	n	n
CCCNC(=O)Nc1ccc2c(c1)C(=O)N(C)[C@H]1CC[C@H](CC(=O)Nc3cc(F)ccc3F)O[C@@H]1CO2	n	n	n	n	n	n
COc1ccccc1-c1ccc2c(c1)[C@H]1[C@H](CCN1S(=O)(=O)c1ccccc1F)[C@H](CO)N2	n	n	n	23	n	n
COc1ccc2c3c([nH]c2c1)[C@@H](CO)N(C(=O)Nc1cccc(F)c1)CC31CCN(CC2CC2)CC1	x	n	n	n	x	n
COC(=O)NCc1ccc(CNC(=O)OC)cc1	n	x	x	x	n	x
Cc1nc2ccc(C(=O)N3c4ccccc4N=C(c4ccc(C(F)(F)F)cc4)C3C(=O)NC(C)(C)C)cc2[nH]1 (stereo not given)	x	n	n	36.9	x	n
Cc1ccc(-c2cnc3c(c2)C(=O)N([C@H](C)CO)C[C@H](C)[C@H](CN(C)S(C)(=O)=O)O3)cc1	n	n	n	u	n	n
CC1(C)NC(=O)N(CNc2cc(Cl)ccc2Cl)C1=O	n	x	x	x	100	x
CCc1ccc(NC(=O)C2CC(=O)N=C(N)S2)cc1 (stereo not given)	n	x	x	x	n	x
CC=Cc1ccc2n(c1=O)C[C@H]1[C@H](CO)[C@@H](C(=O)N3CCC(Cc4ccccc4)CC3)N(C)[C@@H]21 (mixture of isomers)	n	n	x	x	n	n
COc1ccc2c3c([nH]c2c1)[C@H](CO)N(C(=O)Nc1cccc(F)c1)CC31CN(CC2CC2)C1	x	n	n	25	x	n
COc1cccc(C(=O)Nc2ccc3c(c2)OC[C@@H](C)N(C(C)=O)C[C@H](C)[C@@H](OC)CN(C)C3=O)c1	x	n	x	x	x	x
CC(C)(C)[S@](=O)N1Cc2cc(C(=O)NCCN3CCCCC3)nc(-c3cccc(-c4cccc(C#N)c4)c3)c2[C@@H]1CCO	n	n	n	n	n	n
Cc1cc(S(=O)(=O)Nc2nc(CN3CCOCC3)nc3sc4c(c23)CCCC4)ccc1F	n	x	x	x	121	x
